pIC50: −log10 of the molar value. Activity calls are given as the source filed them. The calls are words filed in the database; no cut-off is given here. Non-standard residues stand in square brackets, D forms with d. Residues, ends and D or L forms follow the SMILES beside them. ξ: configuration not given here. Aoe(9ξ) = N[C@@H](CCCCCC(=O)C1CO1)C(=O)O; dPip = O=C(O)[C@H]1CCCCN1
What was measured:
Histone deacetylase HD2 [1] = target: T1, Histone deacetylase HD2 (Zea mays, UniProt Q94F81); assay: Concentration required for inhibition of histone deacetylase HD2 in vitro.
T1 sequence (Q94F81 whole entry): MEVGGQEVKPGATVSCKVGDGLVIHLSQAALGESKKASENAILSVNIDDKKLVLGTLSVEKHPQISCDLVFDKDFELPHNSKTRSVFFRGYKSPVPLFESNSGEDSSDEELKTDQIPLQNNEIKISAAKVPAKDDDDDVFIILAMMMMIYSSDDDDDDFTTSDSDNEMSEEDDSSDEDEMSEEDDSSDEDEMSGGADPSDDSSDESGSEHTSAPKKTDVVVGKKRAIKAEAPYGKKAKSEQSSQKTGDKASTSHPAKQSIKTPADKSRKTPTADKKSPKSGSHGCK

Histone deacetylase HD2 [2] = target: T1, Histone deacetylase HD2; assay: (§1) Inhibitory concentration against histone deacetylase HD2 enzyme.
How it was run: (§2)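 Maize HD2, purified by anion exchange, heparin/histone affinity and size exclusion chromatography, incubated 30 min at 30 °C with [3H]acetate-prelabeled chicken reticulocyte core histones (1 mg/mL). Stopped with HCl/acetate and extracted into ethyl acetate. Released [3H]acetic acid in the upper phase was counted by liquid scintillation. Compounds started at 40 µM and active ones were diluted further. Blank solvents served as negative controls. IC50 values are from triple determinations.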

[3] = target: T2, Histone deacetylase HD2 (Zea mays) (UniProt Q94F81); conditions: 24.6 uM
T2 sequence (whole entry): T1 sequence (Q94F81 whole entry)

[4] = target: T2, Histone deacetylase HD2 (Zea mays); assay: Ability to inhibit maize histone deacetylase enzyme in vitro using [3H]acetate-prelabeled chicken reticulocyte histones at 30 uM; No inhibition; how it was run: as §2
[5] = target: T2, Histone deacetylase HD2 (Zea mays); assay: as §1; how it was run: as §2
[6] = target: T2, Histone deacetylase HD2 (Zea mays); conditions: 25 uM
[7] = target: T2, Histone deacetylase HD2 (Zea mays); assay: Ability to inhibit maize histone deacetylase enzyme in vitro using [3H]acetate-prelabeled chicken reticulocyte histones at 24.8 uM; how it was run: as §2
[8] = target: T2, Histone deacetylase HD2 (Zea mays); conditions: 22.4 uM
[9] = target: T2, Histone deacetylase HD2 (Zea mays); assay: Ability to inhibit maize histone deacetylase enzyme in vitro using [3H]acetate-prelabeled chicken reticulocyte histones at 27 uM; how it was run: as §2
[10] = target: T2, Histone deacetylase HD2 (Zea mays); assay: Ability to inhibit maize histone deacetylase enzyme in vitro using [3H]acetate-prelabeled chicken reticulocyte histones at 22.6 uM; how it was run: as §2
[11] = target: T2, Histone deacetylase HD2 (Zea mays); assay: Ability to inhibit maize histone deacetylase enzyme in vitro using [3H]acetate-prelabeled chicken reticulocyte histones at 24 uM
How it was run: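 Maize HD2 purified by anion exchange, heparin/histone affinity and size exclusion chromatography. Enzyme incubated 30 min at 30 °C with [3H]acetate-prelabeled chicken reticulocyte core histones (1 mg/mL stock). Reaction stopped with HCl/acetate plus ethyl acetate, then centrifuged. Released [3H]acetic acid in the upper phase counted by liquid scintillation. Blank solvent served as negative control. Triple determinations.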

[12] = target: T2, Histone deacetylase HD2 (Zea mays); assay: Ability to inhibit maize histone deacetylase enzyme in vitro using [3H]acetate-prelabeled chicken reticulocyte histones at 29 uM
How it was run: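 Maize HD2 purified by anion exchange, heparin/histone affinity and size exclusion chromatography. Enzyme incubated 30 min at 30 °C with [3H]acetate-prelabeled chicken reticulocyte core histones (1 mg/mL). Stopped with HCl/acetate, then extracted into ethyl acetate; released [3H]acetic acid in the upper phase counted by liquid scintillation. Triple determinations; blank solvent as negative control.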

[13] = target: T2, Histone deacetylase HD2 (Zea mays); assay: Ability to inhibit maize histone deacetylase enzyme in vitro using [3H]acetate-prelabeled chicken reticulocyte histones at 26 uM; how it was run: as §2
[14] = target: T2, Histone deacetylase HD2 (Zea mays); assay: Ability to inhibit maize histone deacetylase enzyme in vitro using [3H]acetate-prelabeled chicken reticulocyte histones at 21.3 uM; how it was run: as §2
[15] = target: T2, Histone deacetylase HD2 (Zea mays); assay: Ability to inhibit maize histone deacetylase enzyme in vitro using [3H]acetate-prelabeled chicken reticulocyte histones at 28 uM; how it was run: as §2
[16] = target: T2, Histone deacetylase HD2 (Zea mays); assay: Ability to inhibit maize histone deacetylase enzyme in vitro using [3H]acetate-prelabeled chicken reticulocyte histones at 23.9 uM; how it was run: as §2
[17] = target: T2, Histone deacetylase HD2 (Zea mays); assay: Ability to inhibit maize histone deacetylase enzyme in vitro using [3H]acetate-prelabeled chicken reticulocyte histones at 23.3 uM; how it was run: as §2
[18] = target: T2, Histone deacetylase HD2 (Zea mays); assay: Ability to inhibit maize histone deacetylase enzyme in vitro using [3H]acetate-prelabeled chicken reticulocyte histones at 28.2 uM; how it was run: as §2
[19] = target: T2, Histone deacetylase HD2 (Zea mays); assay: Ability to inhibit maize histone deacetylase enzyme in vitro using [3H]acetate-prelabeled chicken reticulocyte histones at 20.8 uM; how it was run: as §2
[20] = target: T2, Histone deacetylase HD2 (Zea mays); assay: Ability to inhibit maize histone deacetylase enzyme in vitro using [3H]acetate-prelabeled chicken reticulocyte histones at 25.7 uM; how it was run: as §2
[21] = target: T2, Histone deacetylase HD2 (Zea mays); assay: Ability to inhibit maize histone deacetylase enzyme in vitro using [3H]acetate-prelabeled chicken reticulocyte histones at 21.7 uM; how it was run: as §2
[22] = target: T2, Histone deacetylase HD2 (Zea mays); assay: Ability to inhibit maize histone deacetylase enzyme in vitro using [3H]acetate-prelabeled chicken reticulocyte histones at 25.8 uM; how it was run: as §2
[23] = target: T2, Histone deacetylase HD2 (Zea mays); assay: Ability to inhibit maize histone deacetylase enzyme in vitro using [3H]acetate-prelabeled chicken reticulocyte histones at 29.8 uM; how it was run: as §2
[24] = target: T2, Histone deacetylase HD2 (Zea mays); assay: Ability to inhibit maize histone deacetylase enzyme in vitro using [3H]acetate-prelabeled chicken reticulocyte histones at 30 uM; NI = No inhibition; how it was run: as §2

Cn1cc(C(=O)CCCc2ccccc2)cc1/C=C/C(=O)NO
pIC50 (Histone deacetylase HD2 [1]): 6.89 | pIC50 (Histone deacetylase HD2 [2]): 6.89 | inhibition [3]: 94%

Cn1cc(C(=O)Cc2ccccc2)cc1C=C(C(=O)O)C(=O)O
inhibition [4]: inactive | Log IC50 [5]: inactive

O=C(CCCCC[C@@H]1NC(=O)[C@H]2CCCCN2C(=O)[C@H](Cc2ccccc2)NC(=O)[C@H](Cc2ccccc2)NC1=O)C1CO1 (stereo partly specified) [TRAPOXIN A] (cyclo(FF[dPip][Aoe(9ξ)]))
pIC50 (Histone deacetylase HD2 [1]): 8.00

C/C(=C\c1cc(C(=O)/C=C/c2ccccc2)cn1C)C(=O)NO
pIC50 (Histone deacetylase HD2 [1]): 5.89 | pIC50 (Histone deacetylase HD2 [2]): 5.89 | inhibition [6]: 96%

Cn1cc(C(=O)C2CC2c2ccccc2)cc1/C=C/C(=O)NO (stereo unspecified)
pIC50 (Histone deacetylase HD2 [1]): 6.51 | inhibition [7]: 97.6% | pIC50 (Histone deacetylase HD2 [2]): 6.51

Cn1cc(C(=O)Cc2ccccc2)cc1/C=C/C=C/C(=O)NO
pIC50 (Histone deacetylase HD2 [1]): 5.83 | inhibition [7]: 89.8% | pIC50 (Histone deacetylase HD2 [2]): 5.83

Cn1cc(C(=O)Cc2ccccc2)cc1C=C(C(=O)NO)C(=O)NO
pIC50 (Histone deacetylase HD2 [1]): 6.70 | pIC50 (Histone deacetylase HD2 [2]): 6.70 | inhibition [8]: 91%

Cn1cc(C(=O)Cc2ccccc2)cc1CCC(=O)NO
pIC50 (Histone deacetylase HD2 [1]): 5.92 | pIC50 (Histone deacetylase HD2 [2]): 5.92 | inhibition [9]: 96%

Cn1cc(C(=O)CCCCCc2ccccc2)cc1/C=C/C(=O)NO
inhibition [10]: 97.2% | pIC50 (Histone deacetylase HD2 [1]): 7.15 | pIC50 (Histone deacetylase HD2 [2]): 7.15

Cn1cc(C(=O)c2cccc3ccccc23)cc1/C=C/C(=O)NO
inhibition [11]: 93.6% | pIC50 (Histone deacetylase HD2 [1]): 6.84 | pIC50 (Histone deacetylase HD2 [2]): 6.84

Cn1cc(C(=O)Cc2ccccc2)cc1/C=C/C(=O)NO
pIC50 (Histone deacetylase HD2 [1]): 7.00 | inhibition [12]: 96% | pIC50 (Histone deacetylase HD2 [2]): 7.00

C/C(=C\c1cc(C(=O)Cc2ccccc2)cn1C)C(=O)NO
pIC50 (Histone deacetylase HD2 [1]): 5.85 | inhibition [13]: 95% | pIC50 (Histone deacetylase HD2 [2]): 5.85

Cn1cc(C(=O)C2(c3ccccc3)CC2)cc1/C=C/C(=O)NO
pIC50 (Histone deacetylase HD2 [1]): 7.00 | inhibition [14]: 94.2% | pIC50 (Histone deacetylase HD2 [2]): 7.00

Cn1cc(C(=O)c2ccccc2)cc1/C=C/C=C/C(=O)NO
pIC50 (Histone deacetylase HD2 [1]): 6.11 | inhibition [15]: 94% | pIC50 (Histone deacetylase HD2 [2]): 6.11

Cn1cc(C(=O)/C=C/c2ccccc2)cc1/C=C/C=C/C(=O)NO
inhibition [16]: 66% | pIC50 (Histone deacetylase HD2 [1]): 5.00 | pIC50 (Histone deacetylase HD2 [2]): 5.00

Cn1cc(C(=O)c2ccccc2)cc1CC(=O)NO
pIC50 (Histone deacetylase HD2 [1]): 4.46 | pIC50 (Histone deacetylase HD2 [2]): 4.46

Cn1cc(C(=O)CCCCc2ccccc2)cc1/C=C/C(=O)NO
pIC50 (Histone deacetylase HD2 [1]): 6.96 | pIC50 (Histone deacetylase HD2 [2]): 6.96 | inhibition [17]: 94%

Cn1c(CC(=O)NO)ccc1C(=O)Cc1ccccc1
pIC50 (Histone deacetylase HD2 [1]): 4.77 | inhibition [18]: 64.2% | pIC50 (Histone deacetylase HD2 [2]): 4.77

CC/C(=C\c1cc(C(=O)Cc2ccccc2)cn1C)C(=O)NO
inhibition [4]: inactive | Log IC50 [5]: inactive

Cn1cc(C(=O)/C=C/c2ccccc2)cc1/C=C/C(=O)NO
pIC50 (Histone deacetylase HD2 [1]): 6.00 | inhibition [15]: 95% | pIC50 (Histone deacetylase HD2 [2]): 6.00

Cn1cc(C(=O)CCCCCCCc2ccccc2)cc1/C=C/C(=O)NO
pIC50 (Histone deacetylase HD2 [1]): 6.68 | inhibition [19]: 96% | pIC50 (Histone deacetylase HD2 [2]): 6.68

Cn1cc(C(=O)Cc2ccccc2)cc1CC(=O)NO
pIC50 (Histone deacetylase HD2 [1]): 4.97 | inhibition [18]: 62.8% | pIC50 (Histone deacetylase HD2 [2]): 4.97

CCCC(CCC)C(=O)O [VALPROATE SODIUM]
pIC50 (Histone deacetylase HD2 [1]): 3.89

Cn1cc(C(=O)c2ccccc2)cc1C=C(C(=O)NO)C(=O)NO
pIC50 (Histone deacetylase HD2 [1]): 4.18 | pIC50 (Histone deacetylase HD2 [2]): 4.18 | inhibition [17]: 22.7%

C/C(=C\c1cc(C(=O)c2ccccc2)cn1C)C(=O)NO
pIC50 (Histone deacetylase HD2 [1]): 5.57 | pIC50 (Histone deacetylase HD2 [2]): 5.57 | inhibition [9]: 83%

CC/C(=C\c1cc(C(=O)/C=C/c2ccccc2)cn1C)C(=O)NO
inhibition [4]: inactive | Log IC50 [5]: inactive

Cn1cc(C(=O)CCc2ccccc2)cc1/C=C/C(=O)NO
pIC50 (Histone deacetylase HD2 [1]): 7.37 | inhibition [20]: 98% | pIC50 (Histone deacetylase HD2 [2]): 7.37

Cn1cc(C(=O)CCCCCCc2ccccc2)cc1/C=C/C(=O)NO
pIC50 (Histone deacetylase HD2 [1]): 6.58 | pIC50 (Histone deacetylase HD2 [2]): 6.58 | inhibition [21]: 95%

CC/C(=C\c1cc(C(=O)c2ccccc2)cn1C)C(=O)NO
inhibition [22]: 37% | Log IC50 [5]: inactive

Cn1c(CC(=O)NO)ccc1C(=O)c1ccccc1
pIC50 (Histone deacetylase HD2 [1]): 4.69 | inhibition [23]: 61.3% | pIC50 (Histone deacetylase HD2 [2]): 4.69

Cn1cc(C(=O)c2ccccc2)cc1C=C(C(=O)O)C(=O)O
inhibition [24]: inactive | Log IC50 [5]: inactive

Cn1cc(C(=O)c2ccc3ccccc3c2)cc1/C=C/C(=O)NO
inhibition [11]: 93.8% | pIC50 (Histone deacetylase HD2 [1]): 6.94 | pIC50 (Histone deacetylase HD2 [2]): 6.94
